According to article PMC7228743 (Science Advances, 2020):

Experiments:
Serum stability assay = type: in vitro ADME; conditions: 25% (v/v) pooled human serum, 37°C, 24 hours; RP-HPLC peak area at 215 nm
In short: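 Peptides dissolved in H2O/MeCN (70:30 v/v), diluted into 25% (v/v) aqueous pooled serum from human male AB plasma, and held at 37°C for 24 hours. Samples were quenched with an equal volume of MeCN on ice for 20 min, then centrifuged at 4°C for 15 min. Supernatant was diluted in H2O (0.1% TFA) to 0.1 mg/ml and run on RP-HPLC. Intact peptide was taken from the elution peak area at 215 nm.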

hGLP-1R = hGLP-1R (Homo sapiens, UniProt P43220); assay: In vitro GLP-1R activation assay; type: cell-based; conditions: ratio of cAMP EC50 values, 39.79 nM versus […]
Chain of hGLP-1R (P43220 24-463): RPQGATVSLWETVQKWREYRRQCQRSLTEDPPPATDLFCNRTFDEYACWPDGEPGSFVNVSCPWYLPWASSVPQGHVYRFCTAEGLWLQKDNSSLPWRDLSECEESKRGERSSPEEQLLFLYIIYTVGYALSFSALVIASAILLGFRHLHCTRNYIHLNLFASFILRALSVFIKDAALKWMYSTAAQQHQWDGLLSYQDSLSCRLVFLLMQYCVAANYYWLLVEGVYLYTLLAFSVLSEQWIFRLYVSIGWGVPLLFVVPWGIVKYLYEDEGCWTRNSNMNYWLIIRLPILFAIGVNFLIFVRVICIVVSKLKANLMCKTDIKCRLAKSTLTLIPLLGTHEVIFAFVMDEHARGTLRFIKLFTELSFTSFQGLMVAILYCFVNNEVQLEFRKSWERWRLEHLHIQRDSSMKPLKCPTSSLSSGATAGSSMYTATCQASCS

| Structure (SMILES) | Stability in the presence of serum (in words) (Serum stability assay) | Potency of 3 relative to capped GLP-1 2 (fold lower) (hGLP-1R) |
| --- | --- | --- |
| CC[C@H](C)[C@@H](CN(CC(=O)N[C@@H](Cc1c[nH]c2ccccc12)CN(CC(=O)N[C@H](CN(CC(=O)NCCN(CC(N)=O)S(=O)(=O)CCN)S(=O)(=O)CCN)C(C)C)S(=O)(=O)CC(C)C)S(C)(=O)=O)NC(=O)CN(C[C@H](CCC(=O)O)NC(=O)CN(C[C@H](C)NC(=O)CN(C[C@H](CCCCN)NC(=O)CN(C[C@H](CCC(=O)O)NC(=O)CN(C[C@H](Cc1ccc(O)cc1)NC(=O)CN(C[C@H](CO)NC(=O)CN(C[C@H](CC(=O)O)NC(=O)CN(C[C@@H](NC(=O)CN(C[C@@H](NC(=O)CN(C[C@H](CCC(=O)O)NC(=O)CN(C[C@H](Cc1ccccc1)NC(C)=O)S(C)(=O)=O)S(C)(=O)=O)[C@@H](C)O)S(=O)(=O)Cc1ccccc1)[C@@H](C)O)S(C)(=O)=O)S(=O)(=O)CC(C)C)S(=O)(=O)c1ccc(OC)cc1)S(=O)(=O)CC(C)C)S(C)(=O)=O)S(C)(=O)=O)S(=O)(=O)CCN)S(=O)(=O)Cc1ccccc1 [compound 5] | remarkable stability | – |
| CC[C@H](C)[C@@H](CN(CC(=O)N[C@@H](Cc1c[nH]c2ccccc12)CN(CC(=O)N[C@H](CN(CC(=O)NCCN(CC(N)=O)S(=O)(=O)CCN)S(=O)(=O)CCN)C(C)C)S(=O)(=O)CC(C)C)S(C)(=O)=O)NC(=O)CN(C[C@H](CCC(=O)O)NC(=O)CN(C[C@H](C)NC(=O)CN(C[C@H](CCCCN)NC(=O)CN(C[C@H](CCC(=O)O)NC(=O)CN(C[C@H](Cc1ccc(O)cc1)NC(=O)CN(C[C@H](CO)NC(=O)CN(C[C@H](CC(=O)O)NC(=O)CN(C[C@@H](NC(=O)CN(C[C@@H](NC(=O)CN(C[C@H](CCC(=O)O)NC(=O)CN(C[C@H](Cc1ccccc1)NC(C)=O)S(C)(=O)=O)S(C)(=O)=O)[C@@H](C)O)S(=O)(=O)Cc1ccccc1)[C@@H](C)O)S(C)(=O)=O)S(=O)(=O)CC(C)C)S(C)(=O)=O)S(=O)(=O)CC(C)C)S(C)(=O)=O)S(C)(=O)=O)S(=O)(=O)CCN)S(=O)(=O)Cc1ccccc1 [compound 3] | remarkable stability | ~ 10 fold |
